Counter-ions that a name gives are not always drawn. Active and inactive are the calls of the source. The calls are words filed in the database; no cut-off is given here.
What was measured:
HeLa [1] = assay: Anticancer activity against human HeLa cells after 48 hrs by MTT assay; format: functional, cell-based
Method in brief: (§1)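 Cells seeded at 1 × 10⁴/well in DMEM with 10% FBS and left overnight at 37 °C, 5% CO₂. Five concentrations (1 µM–100 µM) diluted in DMEM were added and incubated for 48 h. MTT (10 µl of 5 mg/ml) was then added for 4 h at 37 °C. Formazan was dissolved in DMSO and absorbance read at 490 nm. At least three parallel runs; IC50 by regression analysis.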

[2] = Anticancer activity against human Hep3B cells after 48 hrs by MTT assay; format: functional, cell-based, Hep 3B2; method in brief: as §1
A549 [3] = assay: Anticancer activity against human A549 cells after 48 hrs by MTT assay; format: functional, cell-based; conditions: A549, 48 h; method in brief: as §1
HEK-293T = assay: Cytotoxicity against human HEK293T cells after 48 hrs by MTT assay; format: cell-based; method in brief: as §1
Vero = assay: Cytotoxicity against African green monkey Vero cells after 48 hrs by MTT assay; format: cell-based; conditions: Chlorocebus sabaeus; method in brief: as §1
Hep 3B2 = assay: Anticancer activity against human Hep3B cells at =/> 100 uM after 48 hrs by MTT assay; format: functional, cell-based
HeLa [4] = assay: Anticancer activity against human HeLa cells at =/> 100 uM after 48 hrs by MTT assay; format: functional, cell-based
A549 [5] = assay: Anticancer activity against human A549 cells at =/> 100 uM after 48 hrs by MTT assay; format: functional, cell-based

Structure (SMILES) | IC50 (HeLa [1]) | IC50 (A549 [3]) | IC50 [2] | IC50 (HEK-293T) | IC50 (Vero) | Activity (Hep 3B2) | Activity (HeLa [4]) | Activity (A549 [5])
CCOc1ccc2c(c1)C(=O)c1cc(OCCN(CC)CC)ccc1-2 | 107 µM | > 100 µM | 84.8 µM | – | – | – | – | –
O=C1c2cc(OCCn3ccnc3)ccc2-c2ccc(OCCn3ccnc3)cc21 | > 100 µM | > 100 µM | > 100 µM | – | – | – | – | –
CCOc1ccc2c(c1)C(=O)c1cc(OCCN(C)C)ccc1-2 | > 100 µM | > 100 µM | > 100 µM | – | – | – | – | –
CN(C)CCCOc1ccc(-c2coc3cc(OCCCN(C)C)ccc3c2=O)cc1 | 22.2 µM | 20.6 µM | 24.4 µM | 41.9 µM | 34.9 µM | – | – | –
CCOc1ccc2c(c1)C(=O)c1cc(OCCO)ccc1-2 | – | – | – | – | – | inactive | inactive | inactive
CCN(CC)CCOc1ccc2c(c1)C(=O)c1cc(OCCN(CC)CC)ccc1-2 [TILORONE HYDROCHLORIDE] | 40 µM | 32.6 µM | 38.8 µM | 76.4 µM | 89.5 µM | – | – | –
O=c1c(-c2ccc(OCCCBr)cc2)coc2cc(OCCCBr)ccc12 | – | – | – | – | – | inactive | inactive | inactive
CCN(CC)CCOc1ccc2c(c1)C(=O)c1cc(OCCCl)ccc1-2 | > 100 µM | > 100 µM | > 100 µM | – | – | – | – | –
CCN(CC)CCCOc1ccc(-c2coc3cc(OCCCN(CC)CC)ccc3c2=O)cc1 | 82.4 µM | 73.5 µM | 76.1 µM | – | – | – | – | –
CC(C)SCCOc1ccc2c(c1)C(=O)c1cc(OCCSC(C)C)ccc1-2 | – | – | – | – | – | inactive | inactive | inactive
CCN(CC)CC(O)COc1ccc(-c2coc3cc(OCC(O)CN(CC)CC)ccc3c2=O)cc1 (centres undefined) | 27.8 µM | 25 µM | 30.4 µM | 52.9 µM | 60.1 µM | – | – | –
CCOc1ccc2c(c1)C(=O)c1cc(OCCCl)ccc1-2 | – | – | – | – | – | inactive | inactive | inactive
O=c1c(-c2ccc(OCCCl)cc2)coc2cc(OCCCl)ccc12 | – | – | – | – | – | inactive | inactive | inactive
CCN(CC)CCOc1ccc(-c2coc3cc(OCCN(CC)CC)ccc3c2=O)cc1 | 26.4 µM | 19.4 µM | 35.2 µM | 107 µM | 102 µM | – | – | –
O=C1c2cc(OCCn3ccnn3)ccc2-c2ccc(OCCn3ccnn3)cc21 | > 100 µM | > 100 µM | > 100 µM | – | – | – | – | –
O=C1c2cc(OCCn3cncn3)ccc2-c2ccc(OCCn3cncn3)cc21 | > 100 µM | > 100 µM | > 100 µM | – | – | – | – | –
CC(C)(C)SCCOc1ccc2c(c1)C(=O)c1cc(OCCSC(C)(C)C)ccc1-2 | – | – | – | – | – | inactive | inactive | inactive

Continued by falling IC50 (HeLa [1]), values first:

IC50 (HeLa [1]) | IC50 (A549 [3]) | Structure (SMILES) | IC50 [2] | IC50 (HEK-293T) | IC50 (Vero) | Activity (Hep 3B2) | Activity (HeLa [4]) | Activity (A549 [5])
20.2 µM | 16 µM | CCN(CC)CC(O)COc1ccc2c(c1)C(=O)c1cc(OCC(O)CN(CC)CC)ccc1-2 (centres undefined) | 21.5 µM | 56.4 µM | 48.6 µM | – | – | –
11.7 µM | 12.6 µM | CN(C)CC(O)COc1ccc2c(c1)C(=O)c1cc(OCC(O)CN(C)C)ccc1-2 (centres undefined) | 18.3 µM | 28.3 µM | 20.9 µM | – | – | –
9.17 µM | 7.86 µM | CC(C)(C)NCCOc1ccc2c(c1)C(=O)c1cc(OCCNC(C)(C)C)ccc1-2 | 20.1 µM | 19.8 µM | 25.3 µM | – | – | –
6.78 µM | 7.42 µM | CCCN(CCC)CC(O)COc1ccc2c(c1)C(=O)c1cc(OCC(O)CN(CCC)CCC)ccc1-2 (centres undefined) | 9.43 µM | 54 µM | 57.8 µM | – | – | –
5.32 µM | 4.34 µM | O=c1c(-c2ccc(OCC(O)CN3CCCCC3)cc2)coc2cc(OCC(O)CN3CCCCC3)ccc12 (centres undefined) | 12 µM | 20.2 µM | 18.5 µM | – | – | –
5.17 µM | 4.26 µM | CCCN(CCC)CC(O)COc1ccc(-c2coc3cc(OCC(O)CN(CCC)CCC)ccc3c2=O)cc1 (centres undefined) | 6.52 µM | 39.6 µM | 35.5 µM | – | – | –
2.73 µM | 2.96 µM | CCCNCCOc1ccc2c(c1)C(=O)c1cc(OCCNCCC)ccc1-2 | 5.17 µM | 8.59 µM | 8.47 µM | – | – | –
2.21 µM | 2.65 µM | CCCCNCCOc1ccc2c(c1)C(=O)c1cc(OCCNCCCC)ccc1-2 | 3.34 µM | 11 µM | 8.89 µM | – | – | –
1.82 µM | 1.4 µM | O=C1c2cc(OCC(O)CN3CCCCC3)ccc2-c2ccc(OCC(O)CN3CCCCC3)cc21 (centres undefined) | 6.76 µM | 17.9 µM | 13 µM | – | – | –
1.72 µM | 2.43 µM | CC(C)NCCOc1ccc2c(c1)C(=O)c1cc(OCCNC(C)C)ccc1-2 | 8.89 µM | 13.8 µM | 14.8 µM | – | – | –
